What was measured:
[1] = Cytotoxicity against human H460 cells after 72 hrs by MTT assay; settings: NCI-H460, 72 h
[2] = Cytotoxicity against human U87MG cells after 72 hrs by MTT assay; format: functional, cell-based, U-87MG ATCC; settings: U-87 MG
How it was run: (§1)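 Cells grown in MEM with 10% FBS; about 4 × 10³ cells per well, preincubated 24 h at 37 °C in 5% CO₂, then exposed to compound for 72 h. Each line tested three times; IC50 is mean of three determinations.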

HT-29 = assay: Cytotoxicity against human HT-29 cells after 72 hrs by MTT assay; settings: HT-29, 72 h
MKN-45 = assay: Cytotoxicity against human MKN45 cells after 72 hrs by MTT assay; settings: MKN-45, 72 h
A549 = assay: Cytotoxicity against human A549 cells after 72 hrs by MTT assay; format: functional, cell-based; settings: A549, 72 h; how it was run: as §1

Row | Structure (SMILES) | IC50 [1] [nM] | IC50 [2] [nM] | IC50 (HT-29) [nM] | IC50 (MKN-45) [nM] | IC50 (A549) [nM]
1 | COc1cc2c(Oc3ccc(NC(=O)c4nccc(-c5ccc(F)cc5F)n4)cc3F)ccnc2cc1OCCCN1CCCCC1 | 550 | 780 | 400 | 1120 | 470
2 | COc1cc2c(Oc3ccc(NC(=O)c4nccc(-c5ccc(C)cc5)n4)cc3F)ccnc2cc1OCCCN1CCN(C)CC1 | 160 |  | 210 | 340 | 
3 | COc1cc2c(Oc3ccc(NC(=O)c4nccc(-c5ccc(F)cc5)n4)cc3F)ccnc2cc1OCCCN1CCN(C)CC1 | 63 | 910 | 42 | 90 | 680
4 | COc1cc2c(Oc3ccc(NC(=O)c4nccc(-c5ccc(F)cc5F)n4)cc3F)ccnc2cc1OCCCN1CCN(C)CC1 | 450 | 780 | 480 | 440 | 660
5 | COc1cc2c(Oc3ccc(NC(=O)c4nccc(-c5ccccc5)n4)cc3F)ccnc2cc1OCCCN1CCCC1 | 1120 |  | 390 | 1360 | 
6 | COc1cc2c(Oc3ccc(NC(=O)c4nccc(-c5ccc(C)cc5)n4)cc3F)ccnc2cc1OCCCN1CCCC1 | 440 |  | 670 | 240 | 
7 | COc1cc2c(Oc3ccc(NC(=O)c4nccc(-c5ccc(F)cc5)n4)cc3F)ccnc2cc1OCCCN1CCCC1 | 300 | 1130 | 160 | 490 | 990
8 | COc1cc2c(Oc3ccc(NC(=O)c4cc(-c5ccc(C(F)(F)F)cc5)ccn4)cc3F)ccnc2cc1OCCCN1CCCC1 | 250 |  | 720 | 260 | 
9 | COc1ccc(-c2ccnc(C(=O)Nc3ccc(Oc4ccnc5cc(OCCCN6CCCC6)c(OC)cc45)c(F)c3)c2)cc1 | 200 |  | 350 | 150 | 
10 | COc1ccc(-c2ccnc(C(=O)Nc3ccc(Oc4ccnc5cc(OCCCN6CCCC6)c(OC)cc45)c(F)c3)c2)c(OC)c1 | 520 |  | 630 | 740 | 
11 | COc1cc2c(Oc3ccc(NC(=O)c4cc(-c5ccccc5)ccn4)cc3F)ccnc2cc1OCCCN1CCCCC1 | 120 | 790 | 270 | 270 | 1800
12 | COc1cc2c(Oc3ccc(NC(=O)c4cc(-c5ccc(C)cc5)ccn4)cc3F)ccnc2cc1OCCCN1CCCCC1 | 160 |  | 340 | 1670 | 
13 | COc1cc2c(Oc3ccc(NC(=O)c4cc(-c5ccc(F)cc5)ccn4)cc3F)ccnc2cc1OCCCN1CCCCC1 | 250 | 12500 | 1370 | 1240 | 10100
14 | COc1cc2c(Oc3ccc(NC(=O)c4cc(-c5ccccc5F)ccn4)cc3F)ccnc2cc1OCCCN1CCCCC1 | 130 |  | 320 | 180 | 
15 | COc1cc2c(Oc3ccc(NC(=O)c4cc(-c5ccc(C(F)(F)F)cc5)ccn4)cc3F)ccnc2cc1OCCCN1CCCCC1 | 360 | 1630 | 230 | 870 | 1640
16 | COc1ccc(-c2ccnc(C(=O)Nc3ccc(Oc4ccnc5cc(OCCCN6CCCCC6)c(OC)cc45)c(F)c3)c2)cc1 | 200 |  | 690 | 570 | 
17 | COc1cc2c(Oc3ccc(NC(=O)c4nccc(-c5ccccc5)n4)cc3F)ccnc2cc1OCCCN1CCOCC1 | 240 | 1350 | 150 | 260 | 510
18 | COc1cc2c(Oc3ccc(NC(=O)c4nccc(-c5ccc(C)cc5)n4)cc3F)ccnc2cc1OCCCN1CCOCC1 | 300 | 2400 | 240 | 310 | 2240
19 | COc1cc2c(Oc3ccc(NC(=O)c4nccc(-c5ccc(F)cc5)n4)cc3F)ccnc2cc1OCCCN1CCOCC1 | 220 |  | 110 | 360 | 
20 | COc1cc2c(Oc3ccc(NC(=O)c4nccc(-c5ccc(F)cc5F)n4)cc3F)ccnc2cc1OCCCN1CCOCC1 | 1030 |  | 2190 | 960 | 
21 | COc1cc2c(Oc3ccc(NC(=O)c4nccc(-c5ccccc5)n4)cc3F)ccnc2cc1OCCCN1CCCCC1 | 330 |  | 260 | 1030 | 
22 | COc1cc2c(Oc3ccc(NC(=O)c4nccc(-c5ccc(C)cc5)n4)cc3F)ccnc2cc1OCCCN1CCCCC1 | 230 | 1140 | 620 | 580 | 900

Row | Structure (SMILES) | IC50 [1] [nM] | IC50 [2] [nM] | IC50 (HT-29) [nM] | IC50 (MKN-45) [nM] | IC50 (A549) [nM]
23 | COc1cc2c(Oc3ccc(NC(=O)c4nccc(-c5ccc(F)cc5)n4)cc3F)ccnc2cc1OCCCN1CCCCC1 | 240 |  | 120 | 930 | 
24 | COc1cc2c(Oc3ccc(NC(=O)c4cc(-c5ccc(C(F)(F)F)cc5)ccn4)cc3F)ccnc2cc1OCCCN1CCN(C)CC1 | 160 |  | 200 | 330 | 
25 | COc1ccc(-c2ccnc(C(=O)Nc3ccc(Oc4ccnc5cc(OCCCN6CCN(C)CC6)c(OC)cc45)c(F)c3)c2)cc1 | 370 |  | 390 | 250 | 
26 | COc1ccc(-c2ccnc(C(=O)Nc3ccc(Oc4ccnc5cc(OCCCN6CCN(C)CC6)c(OC)cc45)c(F)c3)c2)c(OC)c1 | 430 |  | 420 | 330 | 
27 | COc1cc2c(Oc3ccc(NC(=O)c4cc(-c5ccccc5)ccn4)cc3F)ccnc2cc1OCCCN1CCOCC1 | 350 | 1280 | 330 | 280 | 3450
28 | COc1cc2c(Oc3ccc(NC(=O)c4cc(-c5ccc(C)cc5)ccn4)cc3F)ccnc2cc1OCCCN1CCOCC1 | 570 | 6790 | 290 | 440 | 3450
29 | COc1cc2c(Oc3ccc(NC(=O)c4cc(-c5ccccc5C)ccn4)cc3F)ccnc2cc1OCCCN1CCOCC1 | 2130 |  | 1050 | 1140 | 
30 | COc1cc2c(Oc3ccc(NC(=O)c4cc(-c5ccc(F)cc5)ccn4)cc3F)ccnc2cc1OCCCN1CCOCC1 | 1870 |  | 1000 | 870 | 
31 | COc1cc2c(Oc3ccc(NC(=O)c4cc(-c5ccccc5F)ccn4)cc3F)ccnc2cc1OCCCN1CCOCC1 | 680 | 3030 | 400 | 1310 | 3990
32 | COc1cc2c(Oc3ccc(NC(=O)c4cc(-c5ccc(C(F)(F)F)cc5)ccn4)cc3F)ccnc2cc1OCCCN1CCOCC1 | 52700 |  | 5070 | 78800 | 
33 | COc1ccc(-c2ccnc(C(=O)Nc3ccc(Oc4ccnc5cc(OCCCN6CCOCC6)c(OC)cc45)c(F)c3)c2)cc1 | 3120 |  | 1340 | 1150 | 
34 | COc1ccc(-c2ccnc(C(=O)Nc3ccc(Oc4ccnc5cc(OCCCN6CCOCC6)c(OC)cc45)c(F)c3)c2)c(OC)c1 | 12700 |  | 1530 | 6680 | 
35 | COc1cc2c(Oc3ccc(NC(=O)c4cc(-c5ccccc5)ccn4)cc3F)ccnc2cc1OCCCN1CCCC1 | 130 | 1010 | 120 | 210 | 1580
36 | COc1cc2c(Oc3ccc(NC(=O)c4cc(-c5ccc(C)cc5)ccn4)cc3F)ccnc2cc1OCCCN1CCCC1 | 160 | 560 | 350 | 440 | 1060
37 | COc1cc2c(Oc3ccc(NC(=O)c4cc(-c5ccccc5C)ccn4)cc3F)ccnc2cc1OCCCN1CCCC1 | 420 |  | 1150 | 440 | 
38 | COc1cc2c(Oc3ccc(NC(=O)c4cc(-c5ccc(F)cc5)ccn4)cc3F)ccnc2cc1OCCCN1CCCC1 | 370 | 1780 | 430 | 350 | 1800
39 | COc1cc2c(Oc3ccc(NC(=O)c4cc(-c5ccccc5F)ccn4)cc3F)ccnc2cc1OCCCN1CCCC1 | 140 | 610 | 230 | 230 | 430
40 | COc1cc2c(Oc3ccc(NC(=O)c4cc(-c5ccccc5)ccn4)cc3F)ccnc2cc1OCCCN1CCN(C)CC1 | 91 | 1010 | 82 | 150 | 340
41 | COc1cc2c(Oc3ccc(NC(=O)c4cc(-c5ccccc5C)ccn4)cc3F)ccnc2cc1OCCCN1CCN(C)CC1 | 150 | 2030 | 180 | 240 | 1330
42 | COc1cc2c(Oc3ccc(NC(=O)c4cc(-c5ccc(F)cc5)ccn4)cc3F)ccnc2cc1OCCCN1CCN(C)CC1 | 430 |  | 1460 | 510 | 
43 | COc1cc2c(Oc3ccc(NC(=O)c4cc(-c5ccccc5F)ccn4)cc3F)ccnc2cc1OCCCN1CCN(C)CC1 | 140 |  | 220 | 150 | 
